These results are taken from ChEMBL document CHEMBL3352004, “(7-Benzyloxy-2,3-dihydro-1H-pyrrolo[1,2-a]indol-1-yl)acetic Acids as S1P1 Functional Antagonists” (ACS Med Chem Lett, 2014).

Data set [1] can be described thus: Oral bioavailability in Sprague-Dawley rat at 1 mg/kg. The class given is ADME, organism-based. The note with it: in vivo.
The nature of data set [2]: AUC (0 to infinity) in Sprague-Dawley rat at 1 mg/kg, iv or at 1 mg/kg, po. The format is ADME, organism-based. The note with it: plasma.
Data set [3] deals with Sphingosine 1-phosphate receptor 2 (Homo sapiens, UniProt O95136). Nature of the data set: Agonist activity at human S1P2 receptor by beta-arrestin recruitment assay. (In general: Activated receptors often draw arrestin, which recruitment assays turn into a signal.)
Sequence of Sphingosine 1-phosphate receptor 2 (O95136 whole entry): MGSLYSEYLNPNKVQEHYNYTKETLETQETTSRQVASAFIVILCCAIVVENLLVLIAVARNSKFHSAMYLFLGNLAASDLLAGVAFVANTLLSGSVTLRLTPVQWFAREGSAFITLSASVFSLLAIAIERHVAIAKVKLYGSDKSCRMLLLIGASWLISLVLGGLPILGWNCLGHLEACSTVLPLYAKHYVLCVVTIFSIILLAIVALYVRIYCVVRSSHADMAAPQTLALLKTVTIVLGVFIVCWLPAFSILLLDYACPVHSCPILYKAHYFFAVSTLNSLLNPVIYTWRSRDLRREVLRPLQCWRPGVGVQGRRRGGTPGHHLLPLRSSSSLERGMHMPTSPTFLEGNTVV
Data set [4] has as its target T1, Sphingosine 1-phosphate receptor 1 (Homo sapiens, UniProt P21453). The experiment in a line: Agonist activity at human S1P1 receptor by beta-arrestin recruitment assay.
Data set [5] concerns the target Sphingosine 1-phosphate receptor 3 (Homo sapiens, UniProt Q99500). Nature of the data set: Agonist activity at human S1P3 receptor by beta-arrestin recruitment assay.
The nature of data set [6]: Cmax in Sprague-Dawley rat at 1 mg/kg, po. The class given is ADME, organism-based. On the set-up: dose 1 mg/kg, route oral. The note with it: in vivo.
Data set [7] can be described thus: Ratio of drug level in brain to plasma in Sprague-Dawley rat. The note with it: read-out: BPR. The format is ADME. In outline: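 Abbreviated rat CNS distribution: a single 1.0 mg/kg oral dose, with brain and plasma drug levels measured over 6 h. Brain-to-plasma ratio derived from these levels.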
The target in data set [8] is T1, Sphingosine 1-phosphate receptor 1. The experiment in a line: Agonist activity at human S1P1 receptor assessed as cAMP accumulation by HTRF assay. The format is functional. In outline:
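S1P1 engagement measured as cyclase activity in a homogeneous time-resolved fluorescence (HTRF) assay.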
In general terms: Changes in cAMP serve as a functional read-out for many G protein-coupled receptors.

The nature of data set [9]: Elimination half life in Sprague-Dawley rat at 1 mg/kg, po. The class given is ADME, organism-based. On the set-up: dose 1 mg/kg, route oral. The note with it: in vivo, read-out: beta t1/2 (converted).
Data set [10] is described as follows: Tmax in Sprague-Dawley rat at 1 mg/kg, po. The note with it: in vivo. On the set-up: dose 1 mg/kg, route oral. The format is ADME, organism-based.
A short description of data set [11]: Systemic clearance in Sprague-Dawley rat at 1 mg/kg, iv. The class given is ADME, organism-based. On the set-up: dose 1 mg/kg, route intravenous. The note with it: in vivo.
The species named for another data set is Rattus norvegicus. The experiment in a line: Reduction in lymphocyte count in Sprague-Dawley rat. The class given is functional, organism-based. An outline of the steps: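 A PK/PD model relating plasma drug concentration to circulating lymphocyte counts was used to derive the plasma concentration that reduces lymphocytes by 50% (LL IC50, ng/mL).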
A short description of data set [12]: Volume of distribution at steady state in Sprague-Dawley rat at 1 mg/kg, iv. The class given is ADME, organism-based. Set-up: dose 1 mg/kg, route intravenous. The note with it: in vivo, read-out: Vdss.
The target of data set [13] is T2, Sphingosine 1-phosphate receptor 4 (Homo sapiens, UniProt O95977).
T2 sequence (O95977 whole entry): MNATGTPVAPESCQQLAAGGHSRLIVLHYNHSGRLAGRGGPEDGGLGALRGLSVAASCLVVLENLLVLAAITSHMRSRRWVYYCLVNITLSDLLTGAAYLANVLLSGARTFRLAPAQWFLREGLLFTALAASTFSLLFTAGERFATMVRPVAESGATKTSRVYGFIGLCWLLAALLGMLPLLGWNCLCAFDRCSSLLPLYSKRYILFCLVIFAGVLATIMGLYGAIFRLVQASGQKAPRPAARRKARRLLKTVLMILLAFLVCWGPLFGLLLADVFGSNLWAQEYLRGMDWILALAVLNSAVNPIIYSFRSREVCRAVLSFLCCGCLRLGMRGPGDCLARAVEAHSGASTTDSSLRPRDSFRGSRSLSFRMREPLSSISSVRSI
Nature of the data set: Agonist activity at human S1P4 receptor by beta-arrestin recruitment assay.

Data set [14] concerns the target T3, Sphingosine 1-phosphate receptor 5 (Homo sapiens, UniProt Q9H228). Nature of the data set: Agonist activity at human S1P5 receptor by beta-arrestin recruitment assay.
In data set [15] the target is T1, Sphingosine 1-phosphate receptor 1. The experiment in a line: Agonist activity at human S1P1 receptor assessed as cAMP accumulation by HTRF assay relative to S1P. The class given is functional.
Data set [16] has the same target. The experiment in a line: Agonist activity at human S1P1 receptor by beta-arrestin recruitment assay relative to S1P.
In data set [17] the target is T3, Sphingosine 1-phosphate receptor 5. The experiment in a line: Agonist activity at human S1P5 receptor by beta-arrestin recruitment assay relative to S1P.
Data set [18] has as its target T4, Sphingosine 1-phosphate receptor 4 (Homo sapiens) (UniProt O95977).
T4 sequence (whole entry): T2 sequence (O95977 whole entry)
The experiment in a line: Agonist activity at human S1P4 receptor by beta-arrestin recruitment assay relative to S1P.

Converted amounts (≈) assume the structure as drawn.

T1 sequence (P21453 whole entry): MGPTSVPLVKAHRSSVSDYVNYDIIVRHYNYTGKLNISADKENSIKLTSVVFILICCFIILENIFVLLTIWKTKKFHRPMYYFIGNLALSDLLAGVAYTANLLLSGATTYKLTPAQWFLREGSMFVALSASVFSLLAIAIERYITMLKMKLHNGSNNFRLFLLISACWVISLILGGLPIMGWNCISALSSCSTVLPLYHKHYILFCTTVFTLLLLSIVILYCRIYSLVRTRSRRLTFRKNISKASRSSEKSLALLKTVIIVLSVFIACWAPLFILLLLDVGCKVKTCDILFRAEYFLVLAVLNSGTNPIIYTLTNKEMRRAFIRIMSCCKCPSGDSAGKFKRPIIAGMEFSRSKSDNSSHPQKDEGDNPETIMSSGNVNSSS
T3 sequence (Q9H228 whole entry): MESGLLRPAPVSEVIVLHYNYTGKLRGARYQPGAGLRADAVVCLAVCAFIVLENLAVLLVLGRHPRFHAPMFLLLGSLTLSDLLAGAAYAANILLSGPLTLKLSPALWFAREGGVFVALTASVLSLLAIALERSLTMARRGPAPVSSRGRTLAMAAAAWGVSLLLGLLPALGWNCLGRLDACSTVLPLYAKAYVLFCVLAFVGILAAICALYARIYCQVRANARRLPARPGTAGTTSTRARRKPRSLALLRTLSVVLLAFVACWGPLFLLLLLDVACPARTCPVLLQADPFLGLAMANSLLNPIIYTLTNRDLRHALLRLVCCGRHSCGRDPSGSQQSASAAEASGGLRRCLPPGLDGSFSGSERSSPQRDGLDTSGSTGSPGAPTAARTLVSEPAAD
Sequence of Sphingosine 1-phosphate receptor 3 (Q99500 whole entry): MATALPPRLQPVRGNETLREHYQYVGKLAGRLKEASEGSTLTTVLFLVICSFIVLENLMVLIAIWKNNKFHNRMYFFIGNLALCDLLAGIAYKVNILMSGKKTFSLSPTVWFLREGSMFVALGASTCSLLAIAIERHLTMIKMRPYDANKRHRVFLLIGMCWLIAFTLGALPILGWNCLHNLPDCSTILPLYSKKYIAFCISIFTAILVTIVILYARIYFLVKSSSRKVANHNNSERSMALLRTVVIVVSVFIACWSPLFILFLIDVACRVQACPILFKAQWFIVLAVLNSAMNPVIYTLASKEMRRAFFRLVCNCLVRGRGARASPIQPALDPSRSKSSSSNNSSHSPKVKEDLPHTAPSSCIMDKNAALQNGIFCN

For the molecule `O=C(O)CC1CCn2c1cc1cc(OCc3ccc(C4CCCC4)c(C(F)(F)F)c3)ccc12` (stereo in doubt; 12a) [listing 1 of 2 here], in [1], the bioavailability – broadly, dose-corrected exposure relative to a reference, in per cent – was found to be 39%. The AUC(0-inf) (in general, total exposure, with the tail of the curve extrapolated) in [2] was 5.43 µg·h/mL. The EC50 (commonly the concentration at which the effect is half-maximal) in data set [3] was > 10000 nM; in [4], 2.5 nM; in [5] it was > 10000 nM; in data set [8], 0.041 nM; in [13], 570 nM; in [14] it was 107 nM. Also, the peak level in data set [6] (Cmax) was 0.526 µg/mL. Also, in [7], the Kp worked out at 0.53. The half-life in [9] was 9.16 h. The Tmax (in general, the time at which the peak concentration occurs) in data set [10] worked out at 2.67 h. In addition, in [11], the clearance (in general, the rate of elimination divided by the concentration) is 0.0721 L/h/kg. Moreover, in the data set filed under Rattus norvegicus, half-maximal inhibition (IC50) required 0.0241 mg/L (≈ 0.0527 µM). For the same molecule, the Vd in data set [12] is 0.986 L/kg.
Turning to `CC(C)Oc1ccc(COc2ccc3c(c2)cc2n3CCC2CC(=O)O)cc1C#N` (racemic) [listing 1 of 2 here], the EC50 in data set [8] is 0.15 nM.
As for `O=C(O)CC1CCn2c1cc1cc(OCc3ccc(Cl)c(C(F)(F)F)c3)ccc12` (racemic), in data set [8], the EC50 came to 150 nM. For the same molecule, in data set [15], the Emax (in general, the maximal effect, on the per cent scale that the assay sets) is 116%.
Regarding `CC(C)Oc1ccc(COc2ccc3c(c2)cc2n3CCC2CC(=O)O)cc1C(F)(F)F` (single isomer, unassigned; enantiomer 1) [listing 1 of 2 here], the Emax in data set [16] worked out at 108%; in data set [15], 107%.
For `CC(C)Oc1ccc(COc2ccc3c(c2)cc2n3CCC2CC(=O)O)cc1C(F)(F)F` (racemic) [listing 1 of 2 here], the Emax in [15] was found to be 112%.
Take `CC(C)Oc1ccc(COc2ccc3c(c2)cc2n3CCC2CC(=O)O)cc1C#N` (racemic) [listing 2 of 2 here]: in [15], the Emax was 105%.
For `O=C(O)CC1CCn2c1cc1cc(OCc3ccc(C4CCCC4)c(C(F)(F)F)c3)ccc12` (stereo in doubt; 12b) [listing 1 of 2 here], the EC50 in data set [3] was > 10000 nM; in data set [4], 20 nM; in [5], > 10000 nM; in [8], 0.32 nM; in [13] it was 420 nM; in data set [14] it was 81 nM.
`O=C(O)CC1CCn2c1cc1cc(OCc3ccc(C4CCCC4)c(C(F)(F)F)c3)ccc12` (racemic) [listing 1 of 2 here]: in data set [8], the half-maximal effective concentration (EC50) worked out at 0.095 nM.
`O=C(O)CC1CCn2c1cc1cc(OCc3ccc(OCF)c(C(F)(F)F)c3)ccc12` (racemic): the EC50 in [8] worked out at 6.7 nM. Moreover, the Emax in data set [15] turned out to be 119%.
For `CC(C)Oc1ccc(COc2ccc3c(c2)cc2n3CCC2CC(=O)O)cc1C#N` (stereo in doubt; 19a) [listing 1 of 2 here], the figures for the Emax in data set [16], in [17] and in [15] were 128%, 54% and 98%, respectively.
In the case of `CC(C)Oc1ccc(COc2ccc3c(c2)cc2n3CCC2CC(=O)O)cc1C(F)(F)F` (single isomer, unassigned; enantiomer 2) [listing 1 of 2 here], the results for the Emax in data set [16] and in data set [15] were 104% and 116%, respectively.
On to `O=C(O)CC1CCn2c1cc1cc(OCc3ccc(OCC4CC4)c(C(F)(F)F)c3)ccc12` (racemic), for which the EC50 in data set [8] is 1.1 nM. The Emax in [15] is 100%.
Turning to `O=C(O)CC1CCn2c1cc1cc(OCc3ccc(C4CCCC4)c(C(F)(F)F)c3)ccc12` (racemic) [listing 2 of 2 here], the Emax in [15] worked out at 108%.
As for `N#Cc1cc(COc2ccc3c(c2)cc2n3CCC2CC(=O)O)ccc1C1CCCC1` (racemic), the EC50 in [8] was 0.49 nM. Besides, the Emax in data set [15] came to 92%.
Take `CC(C)Oc1ccc(COc2ccc3c(c2)cc2n3CCC2CC(=O)O)cc1C#N` (stereo in doubt; 19b) [listing 1 of 2 here]: the Emax was 122% in [16], 133% in [17] and 104% in [15].
In the case of `CC(C)Oc1ccc(COc2ccc3c(c2)cc2n3CCC2CC(=O)O)cc1C(F)(F)F` (single isomer, unassigned; enantiomer 2) [listing 2 of 2 here], the EC50 in data set [3] was > 10000 nM; in [4] it was 40 nM; in data set [5], > 10000 nM; in [8] it was 0.64 nM; in [13] it was > 10000 nM; in data set [14], > 10000 nM.
Take `O=C(O)CC1CCn2c1cc1cc(OCc3ccc(C4CCCC4)c(C(F)(F)F)c3)ccc12` (stereo in doubt; 12b) [listing 2 of 2 here]: the maximal response (Emax) in [16] came out at 100%; in data set [17], 59%; in data set [15], 100%; in data set [18] it was 49%.
As to `CC(C)Oc1ccc(COc2ccc3c(c2)cc2n3CCC2CC(=O)O)cc1C#N` (stereo in doubt; 19a) [listing 2 of 2 here], in data set [1], the bioavailability turned out to be 49.8%. Moreover, the AUC(0-inf) in [2] stood at 3.99 µg·h/mL. For the same molecule, the EC50 in data set [3] was > 10000 nM; in data set [4], 11 nM; in [5], > 10000 nM; in data set [8] it was 0.13 nM; in data set [13] it was > 10000 nM; in [14], 410 nM. Also, in [6], the highest level (Cmax) was 0.569 µg/mL. Further, the Kp in data set [7] is 0.016. The half-life in data set [9] is 3.99 h. For the same molecule, in data set [10], the Tmax stood at 2 h. The molecule further had a clearance in data set [11] of 0.131 L/h/kg. Besides, in the data set filed under Rattus norvegicus, the IC50 (in general, the point on the concentration scale where inhibition reaches its midpoint) amounted to 0.21 mg/L (≈ 0.519 µM). Besides, the Vd in [12] was 0.732 L/kg.
As to `CC(C)Oc1ccc(COc2ccc3c(c2)cc2n3CCC2CC(=O)O)cc1C#N` (stereo in doubt; 19b) [listing 2 of 2 here], the EC50 in [3] was > 10000 nM; in data set [4], 160 nM; in [5] it was > 10000 nM; in [8], 1.5 nM; in data set [13], > 10000 nM; in data set [14] it was 9800 nM.
Regarding `CC(C)Oc1ccc(COc2ccc3c(c2)cc2n3CCC2CC(=O)O)cc1C(F)(F)F` (racemic) [listing 2 of 2 here], the EC50 in [8] turned out to be 0.15 nM.
For `N#Cc1ccc(COc2ccc3c(c2)cc2n3CCC2CC(=O)O)cc1C(F)(F)F` (racemic), the EC50 in data set [8] turned out to be 83 nM. Further, the Emax in data set [15] is 104%.
On to `COc1ccc(COc2ccc3c(c2)cc2n3CCC2CC(=O)O)cc1C#N` (racemic), for which the EC50 in [8] stood at 38 nM. Further, in data set [15], the Emax stood at 122%.
For the molecule `O=C(O)CC1CCn2c1cc1cc(OCc3ccc(C4CCCC4)c(C(F)(F)F)c3)ccc12` (stereo in doubt; 12a) [listing 2 of 2 here], the Emax in [16] came to 105%; in data set [17], 83%; in data set [15] it was 97%; in data set [18], 47%.
Take `CC(C)Oc1ccc(COc2ccc3c(c2)cc2n3CCC2CC(=O)O)cc1C(F)(F)F` (single isomer, unassigned; enantiomer 1) [listing 2 of 2 here]: the EC50 in data set [3] was > 10000 nM; in data set [4] it was 8.6 nM; in [5], > 10000 nM; in data set [8], 0.067 nM; in data set [13], > 10000 nM; in [14] it was > 10000 nM.
